Compounds with a hit are over-represented: about 1.2% of the library has one in this group of screens.
HKDC1 inhibitor: HKDC1 hexokinase inhibitors, primary screen, biochemical, fluorescence, uHTS | 0.16% of 340,000 active | inhibition, % at 20 µM | recombinant HKDC1, G6PDH/diaphorase resazurin coupled fluorescence;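 active = inhibition above about 35% when tested at 20 µM, limit read from the data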;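 also: plate controls were DMSO wells with enzyme for no effect and DMSO wells lacking enzyme for full effect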
Target sequence (Q2TB90 whole entry, looked up): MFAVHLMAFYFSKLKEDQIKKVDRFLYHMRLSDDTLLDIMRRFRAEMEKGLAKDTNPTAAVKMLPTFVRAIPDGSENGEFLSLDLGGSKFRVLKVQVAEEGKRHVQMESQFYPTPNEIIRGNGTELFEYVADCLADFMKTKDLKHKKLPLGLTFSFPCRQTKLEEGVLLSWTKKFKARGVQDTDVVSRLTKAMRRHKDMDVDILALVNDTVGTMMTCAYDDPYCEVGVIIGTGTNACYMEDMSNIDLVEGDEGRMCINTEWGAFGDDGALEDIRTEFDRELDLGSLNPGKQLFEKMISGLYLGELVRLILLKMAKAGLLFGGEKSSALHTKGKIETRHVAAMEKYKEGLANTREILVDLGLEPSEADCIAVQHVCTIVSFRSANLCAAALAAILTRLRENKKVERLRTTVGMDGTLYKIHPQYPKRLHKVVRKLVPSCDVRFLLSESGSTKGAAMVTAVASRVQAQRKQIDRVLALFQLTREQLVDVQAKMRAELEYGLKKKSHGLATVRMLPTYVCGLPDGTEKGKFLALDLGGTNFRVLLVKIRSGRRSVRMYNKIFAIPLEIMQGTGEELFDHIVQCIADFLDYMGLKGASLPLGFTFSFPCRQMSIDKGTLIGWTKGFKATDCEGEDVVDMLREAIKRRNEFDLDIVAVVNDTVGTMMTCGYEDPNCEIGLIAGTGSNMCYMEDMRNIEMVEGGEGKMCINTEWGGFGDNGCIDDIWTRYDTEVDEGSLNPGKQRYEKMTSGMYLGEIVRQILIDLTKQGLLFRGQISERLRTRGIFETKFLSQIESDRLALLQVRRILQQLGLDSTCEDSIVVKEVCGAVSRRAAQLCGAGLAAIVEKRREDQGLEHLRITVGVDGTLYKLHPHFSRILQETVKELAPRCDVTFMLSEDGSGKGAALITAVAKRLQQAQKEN
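test system = in-house recombinant HK5 (HKDC1) enzyme | amount = HKDC1 at 5 µg/mL | control set = DMSO-enzyme wells negative, buffer-substituted wells positive | compound = one dose of 20 µM, 1% DMSO | schedule = reaction time 90 min, room temperature, protected from light | technique = resorufin fluorescence at 613 nm | reagent = glucose with 1 mM ATP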
G6PDH CS: L. mesenteroides G6PDH inhibitors, counter-screen for G6PDH-coupled screening assays, biochemical, Leuconostoc mesenteroides enzyme; 0.12% of 200,000 active; Purified L. mesenteroides G6PDH, diaphorase/resazurin coupled fluorescence, 45 min; inhibition, % at 5 µM; in the data active = inhibition above about 50%
PfGluPho inh: PfG6PD enzyme inhibitors, primary screen, biochemical, fluorescence intensity, uHTS; glucose-6-phosphate dehydrogenase-6-phosphogluconolactonase (Plasmodium falciparum 3D7); PfGluPho enzyme, NADPH resazurin-diaphorase fluorescence; inhibition, % at 20 µM; 0.78% of 350,000 active;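 active = inhibition reaching at least a set limit at 20 µM in the primary screen, cut at about 59% in these data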;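 also: 0% = DMSO wells with substrate and 100% = DMSO wells lacking glucose-6-phosphate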
Tb hexokinase: Trypanosoma brucei hexokinase 1 inhibitors, primary screen, biochemical, G6PDH-coupled NADH absorbance, MLSCN library; AID 1430, 2008; hexokinase 1 [Trypanosoma brucei]; 0.11% of 220,000 active; inhibition, % at 10 µM; recombinant TbHK1, G6PDH-coupled NADH A340;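 active = inhibition of 50% or more in the single-dose primary screen; inactive = inhibition below 50%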
Diaph inh CS: diaphorase inhibitors and chemical oxidizers, primary screen, counter-screen for diaphorase-coupled primary assays, biochemical, uHTS, resorufin fluorescence. AID 1217, 2008. 0.69% of 190,000 active. inhibition, % at 20 µM. diaphorase resazurin-to-resorufin fluorescence, NADH, 16 min; bacterial (C. kluyveri) enzyme, not human;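 active = primary screen inhibition at 20 µM above a set limit, cut at about 50% in these data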;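 also: plate controls were DMSO with full reaction for no effect and wells lacking NADH for full effect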
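Assay system: diaphorase enzyme from Clostridium kluyveri; Input: enzyme working solution with 0.14 U/mL diaphorase; Timing: 16 min at room temperature; Technique: resorufin fluorescence, excitation 544 nm, emission 590 nm; Benchmarks: positive control minus NADH, DMSO neutral control.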
PfG6PD confirm: PfG6PD inhibitors, hit retest, confirmation, biochemical, fluorescence intensity, single concentration; shares compounds with PfGluPho inh; recombinant PfGluPho, NADPH-diaphorase-resazurin fluorescence; inhibition, % at 20 µM; 34% of 2,400 active;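 active = inhibition of at least 50% at 20 µM in any single replicate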;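 also: 0% = DMSO with substrate and 100% = DMSO lacking glucose-6-phosphate substrate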
Diaphorase 10uM: diaphorase inhibitors and chemical oxidizers, confirmation, counter-screen for P. falciparum G6PD inhibitor project, biochemical, fluorescence intensity, 10 µM NADPH. shares compounds with PfGluPho inh. diaphorase-coupled resazurin reduction, NADPH 10 uM. inhibition, % at 20 µM. 39% of 820 active;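 active = average inhibition reaching 50% or more with the compound at 20 µM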;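 also: resorufin red fluorescence formed as diaphorase reduces resazurin using NADPH; 0% = DMSO with enzyme and 100% = DMSO without enzyme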
Diaphorase 30uM: diaphorase inhibitors and chemical oxidizers, confirmation, counter-screen for P. falciparum G6PD inhibitor project, biochemical, fluorescence intensity, 30 µM NADPH; shares compounds with PfGluPho inh; Diaphorase/resazurin coupled assay, resorufin fluorescence; inhibition, % at 20 µM; 29% of 820 active; AID 504863, 2011;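 active = inhibition averaging 50% or more, tested at 20 µM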;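 also: 0% = DMSO with enzyme and 100% = DMSO wells lacking diaphorase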
* marks the source's active call; other numbers are inactive results; · = no result given.

SMILES	HKDC1 inhibitor	G6PDH CS	PfGluPho inh	Tb hexokinase	Diaph inh CS	PfG6PD confirm	others
Cc1ccccc1NC(=O)CSc1nc2ncc(Cl)cc2[nH]1	0	·	-7	·	·	·
COc1ccc(N2C(=O)N[C@@H](Cc3ccccc3)C2=O)cc1OC	-5	·	-8	·	·	·
COc1cccc(CNCCO)c1OCc1ccc(Cl)cc1	-10	-3	2	-2	8	·
O=C(CSc1ncccc1C(=O)O)Nc1ccc2c(c1)OCCO2	-4	·	-5	·	·	·
CCCCCCCCC[n+]1cccc2c3ccccc3ccc21	0	3	-13	-6	-10	·
O=C1Nc2cc(C(=O)NCCCN3CCCC3)ccc2S/C1=C\c1ccccc1	1	·	105*	·	·	98*	Diaphorase 10uM=-5;Diaphorase 30uM=-16
O=C(Nc1ccc2c(c1)OCCO2)C1CCN(S(=O)(=O)c2cccs2)CC1	-7	1	16	-5	13	·
Cc1ccc(Nc2cc(C)c(O)c(C)c2)cc1	29	·	107*	·	·	69*	Diaphorase 10uM=62*;Diaphorase 30uM=28
Cc1cccc(CN2C(=O)c3ccccc3Sc3ccc(C(=O)O)cc32)c1	0	·	-17	16	·	·
Cc1cccc(NC(=O)c2nc[nH]c2C(=O)N[C@H](C)CO)c1	·	·	9	·	·	·
N#Cc1cc([N+](=O)[O-])ccc1Oc1cccc(/C=N/NC(=O)c2cccc(Cl)c2)c1	7	-1	119*	-14	15	62*	Diaphorase 10uM=60*;Diaphorase 30uM=59*
Cc1ccc2nc(N(CCCN(C)C)C(=O)c3ccc4ncsc4c3)sc2c1	1	·	60*	·	·	-8
Cc1ccc(NC(=O)CSCC(=O)N(C)Cc2c(F)cccc2Cl)cc1	·	·	9	·	·	·
Cc1nn(-c2ccccc2)c(N2CCCC2)c1/C=N/NC(=O)c1ccccc1O	-8	0	-8	5	12	·
Cc1ccc2c(C)c(C(=O)N3CCC(C(N)=O)(N4CCCCC4)CC3)oc2c1C	·	·	10	·	·	·
COc1ccc(Nc2cc(C)nc(N)n2)cc1	-5	·	11	-19	·	·
Cc1cc(Nc2ccc(Cl)cc2)nc(N)n1	-3	4	63*	-7	2	44
O=C1C(=NO)CCc2ccccc21	26	·	62*	·	·	29
COCCN(C(=S)Nc1c(C)cc(C)cc1C)C(C)c1cccnc1 (stereo not drawn)	-8	14	69*	21	0	30
CCOC(=O)C1CCCN(C(=O)Cn2sc3nc(C)cc(C)c3c2=O)C1 (stereo not drawn)	1	-1	68*	-17	9	52*	Diaphorase 10uM=-18;Diaphorase 30uM=-20
COc1ccc([C@H]2C(C#N)=C([S-])N[C@](C)(O)[C@@H]2[n+]2ccccc2)cc1	6	·	69*	-16	·	38
O=C(Nc1nnc(CSCc2ccc(F)cc2)s1)c1cccc([N+](=O)[O-])c1	-3	-14	73*	2	11	44
CCn1c(=O)n(CC)c2cc(N3CCCC3)c(NC(=O)c3ccc(F)cc3)cc21	3	·	78*	·	·	41
CN=c1scc(C)n1/N=C/c1ccc(O)c(O)c1O	17	41	88*	-11	76*	78*	Diaphorase 10uM=35;Diaphorase 30uM=39
Cc1ccc(/C=C/C(=O)NCc2cccs2)c(C)c1	2	14	88*	-4	23	29
CC(C)Cc1c2c([nH]c(=S)c1C#N)CCCC2	5	-3	70*	-4	16	37
O=C1/C(=C/c2ccc([N+](=O)[O-])cc2)CCC1C1CCCC1 (stereo not drawn)	14	·	-8	·	·	·

Bioassay records: PubChem BioAssay, several laboratories
